According to ChEMBL document CHEMBL1221394, “Anti-AIDS agents 79. Design, synthesis, molecular modeling and structure-activity relationships of novel dicamphanoyl-2',2'-dimethyldihydropyranochromone (DCP) analogs as potent anti-HIV agents” (Bioorg Med Chem, 2010):
In brackets after ≈: the same amount, converted by molar mass.

Legend:
[1] = Therapeutic index, ratio of CC50 for human H9 cells to EC50 for HIV1 3B; assay type: cell-based; conditions: read-out: TI
[2] = tested on: Human immunodeficiency virus 1; assay: Antiviral activity against HIV1 3B infected in human H9 cells; assay type: functional, organism-based; conditions: Human immunodeficiency virus 1, 3B
[3] = tested on: Human immunodeficiency virus 1; assay: Antiviral activity against wild type HIV1 NL4-3 in human TZM-b1 cells after 48 hrs by luciferase reporter gene assay; assay type: functional, organism-based; conditions: Human immunodeficiency virus 1, NL4-3, TZM-b1, 48 h
Method in brief: (§1)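 Single-round infection of TZM-bl cells with 200 TCID50 virus mixed with test sample at eight 4-fold serial dilutions. Incubated 48 h, then luciferase reagent was added and luminescence read. IC50 is the concentration giving 50% reduction in RLU versus virus-control wells, after subtracting background RLU.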

[4] = Therapeutic index, ratio of CC50 for human H9 cells to EC50 for HIV1; assay type: cell-based; conditions: read-out: TI
[5] = Solubility of the compound in water after 1 hr; assay type: physicochemical
Method in brief: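 Excess solid compound was added to HPLC-grade water and sonicated in an ultrasonic bath at room temperature for 1 h. Undissolved solid was removed with a PTFE syringe filter. Dissolved concentration was quantified by HPLC on a C18 column (2.1 mm × 100 mm) at a flow rate of 200 μL/min.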

[6] = tested on: Human immunodeficiency virus 1; assay: Antiviral activity against HIV1 RTMDR1 in human MT4 cells; assay type: functional, organism-based; conditions: Human immunodeficiency virus 1, RTMDR1, MT4
[7] = tested on: Human immunodeficiency virus 1; assay: Antiviral activity against HIV1 infected in human H9 cells; assay type: functional, organism-based; conditions: Human immunodeficiency virus 1, H9
[8] = Therapeutic index, ratio of CC50 for human H9 cells to EC50 for HIV1 RTMDR1; assay type: cell-based; conditions: read-out: TI
[9] = Therapeutic index, ratio of IC50 for human TZM-b1 cells to EC50 for HIV1 NL4-3; assay type: cell-based; conditions: read-out: TI
Method in brief: (§2)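 Cytotoxicity was measured with the CytoTox-Glo kit following the manufacturer's instructions. Antiviral EC50 came from the single-round TZM-bl luciferase assay: 200 TCID50 virus, eight 4-fold sample dilutions, 48 h, and 50% RLU reduction versus virus control after background subtraction.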

[10] = Therapeutic index, ratio of IC50 for human TZM-b1 cells to EC50 for HIV1 RTMDR1; assay type: cell-based; conditions: read-out: TI; method in brief: as §2
[11] = tested on: Human immunodeficiency virus 1; assay: Antiviral activity against HIV1 RTMDR1 in human TZM-b1 cells after 48 hrs by luciferase reporter gene assay; assay type: functional, organism-based; conditions: Human immunodeficiency virus 1, RTMDR1, TZM-b1, 48 h; method in brief: as §1
[12] = Cytotoxicity against human TZM-b1 cells; assay type: cell-based
Method in brief: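 Cytotoxicity in TZM-bl cells read with the CytoTox-Glo luminescent assay, run according to the kit instructions.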

Q: Which selectivity ratio [1] does the source give for `Cc1cc(=O)oc2c3c(ccc12)OC(C)(C)[C@H](OC(=O)[C@@]12CC[C@@](C)(C(=O)O1)C2(C)C)[C@@H]3OC(=O)[C@@]12CC[C@@](C)(C(=O)O1)C2(C)C` here?
A: The selectivity ratio was 6660.

Q: What about the EC50 [2] of the same compound?
A: Its EC50 is 5.9 nM.

Q: With `CCc1cc(=O)c2ccc3c(c2o1)[C@@H](OC(=O)[C@@]12CC[C@@](C)(C(=O)O1)C2(C)C)[C@@H](OC(=O)[C@@]12CC[C@@](C)(C(=O)O1)C2(C)C)C(C)(C)O3` as the compound, how does the EC50 [3] read?
A: Its EC50 is 70 nM.

Q: And the selectivity ratio [4]?
A: The selectivity ratio was 94.

Q: What about the solubility ([5]; HPLC grade water, 1 h) of the same compound?
A: The solubility was < 0.9 µg/mL.

Q: What about the EC50 [6] of the same compound?
A: The EC50 was 110 nM.

Q: And the EC50 [7]?
A: Its EC50 is 70 nM.

Q: And the selectivity ratio [8]?
A: Its selectivity ratio is 60.

Q: And the selectivity ratio [9]?
A: Its selectivity ratio is 94.

Q: What about the selectivity ratio [10] of the same compound?
A: Its selectivity ratio is 60.

Q: And the EC50 [11]?
A: Its EC50 is 110 nM.

Q: What about the IC50 [12] of the same compound?
A: Its IC50 is 6600 nM.

Q: What does the source list for `CNc1c(C)oc2c3c(ccc2c1=O)OC(C)(C)[C@H](OC(=O)[C@@]12CC[C@@](C)(C(=O)O1)C2(C)C)[C@@H]3OC(=O)[C@@]12CC[C@@](C)(C(=O)O1)C2(C)C`?
A: EC50 [3]: 300 nM; selectivity ratio [9]: > 200; selectivity ratio [10]: > 130; EC50 [11]: 450 nM; IC50 [12]: > 60000 nM

Q: What does the source list for `Cc1oc2c3c(ccc2c(=O)c1Br)OC(C)(C)[C@H](OC(=O)[C@@]12CC[C@@](C)(C(=O)O1)C2(C)C)[C@@H]3OC(=O)[C@@]12CC[C@@](C)(C(=O)O1)C2(C)C`?
A: EC50 [3]: 550 nM; selectivity ratio [9]: 14; selectivity ratio [10]: 14; EC50 [11]: 570 nM; IC50 [12]: 7700 nM

Q: With `Cc1cc(=O)c2c(C)cc3c(c2o1)[C@@H](OC(=O)[C@@]12CC[C@@](C)(C(=O)O1)C2(C)C)[C@@H](OC(=O)[C@@]12CC[C@@](C)(C(=O)O1)C2(C)C)C(C)(C)O3` as the compound, how does the EC50 [3] read?
A: Its EC50 is 36 nM.

Q: And the solubility at 1 h ([5]; water)?
A: Its solubility at 1 h is 5.2 µg/mL (≈ 7.99 µM).

Q: And the selectivity ratio [9]?
A: The selectivity ratio was 420.

Q: And the selectivity ratio [10]?
A: The selectivity ratio was 310.

Q: And the EC50 [11]?
A: The EC50 was 49 nM.

Q: What about the IC50 [12] of the same compound?
A: Its IC50 is 15000 nM.

Q: What does the source list for `Cc1oc2c3c(cc(C)c2c(=O)c1Br)OC(C)(C)[C@H](OC(=O)[C@@]12CC[C@@](C)(C(=O)O1)C2(C)C)[C@@H]3OC(=O)[C@@]12CC[C@@](C)(C(=O)O1)C2(C)C`?
A: EC50 [3]: 590 nM; selectivity ratio [9]: > 24; selectivity ratio [10]: > 15; EC50 [11]: 910 nM; IC50 [12]: > 14000 nM

Q: What does the source list for `Cc1oc2c3c(c(Br)c(C)c2c(=O)c1Br)OC(C)(C)[C@H](OC(=O)[C@@]12CC[C@@](C)(C(=O)O1)C2(C)C)[C@@H]3OC(=O)[C@@]12CC[C@@](C)(C(=O)O1)C2(C)C`?
A: EC50 [3]: 10000 nM; selectivity ratio [9]: > 1.2; EC50 [11]: > 12000 nM; IC50 [12]: > 12000 nM

Q: What does the source list for `Cc1cc(=O)c2c(CBr)cc3c(c2o1)[C@@H](OC(=O)[C@@]12CC[C@@](C)(C(=O)O1)C2(C)C)[C@@H](OC(=O)[C@@]12CC[C@@](C)(C(=O)O1)C2(C)C)C(C)(C)O3`?
A: EC50 [3]: 810 nM; selectivity ratio [9]: 11; selectivity ratio [10]: 7.4; EC50 [11]: 1200 nM; IC50 [12]: 8900 nM

Q: With `CCc1cc(=O)c2c(C)cc3c(c2o1)[C@@H](OC(=O)[C@@]12CC[C@@](C)(C(=O)O1)C2(C)C)[C@@H](OC(=O)[C@@]12CC[C@@](C)(C(=O)O1)C2(C)C)C(C)(C)O3` as the compound, how does the EC50 [3] read?
A: Its EC50 is 100 nM.

Q: What about the selectivity ratio [9] of the same compound?
A: Its selectivity ratio is 110.

Q: And the selectivity ratio [10]?
A: The selectivity ratio was 200.

Q: And the EC50 [11]?
A: The EC50 was 54 nM.

Q: What about the IC50 [12] of the same compound?
A: Its IC50 is 11000 nM.

Q: With `CCc1cc(=O)c2c(CC)cc3c(c2o1)[C@@H](OC(=O)[C@@]12CC[C@@](C)(C(=O)O1)C2(C)C)[C@@H](OC(=O)[C@@]12CC[C@@](C)(C(=O)O1)C2(C)C)C(C)(C)O3` as the compound, how does the EC50 [3] read?
A: The EC50 was 250 nM.

Q: And the selectivity ratio [9]?
A: The selectivity ratio was > 120.

Q: What about the EC50 [11] of the same compound?
A: Its EC50 is 340 nM.

Q: And the IC50 [12]?
A: The IC50 was > 30000 nM.

Q: Which EC50 [3] does the source give for `CC1(C)Oc2ccc3c(=O)cc(CBr)oc3c2[C@@H](OC(=O)[C@@]23CC[C@@](C)(C(=O)O2)C3(C)C)[C@H]1OC(=O)[C@@]12CC[C@@](C)(C(=O)O1)C2(C)C` here?
A: Its EC50 is 550 nM.

Q: What about the selectivity ratio [9] of the same compound?
A: The selectivity ratio was 3.

Q: What about the selectivity ratio [10] of the same compound?
A: The selectivity ratio was 3.

Q: And the EC50 [11]?
A: Its EC50 is 560 nM.

Q: What about the IC50 [12] of the same compound?
A: Its IC50 is 1700 nM.

Q: For `CC(Br)c1cc(=O)c2ccc3c(c2o1)[C@@H](OC(=O)[C@@]12CC[C@@](C)(C(=O)O1)C2(C)C)[C@@H](OC(=O)[C@@]12CC[C@@](C)(C(=O)O1)C2(C)C)C(C)(C)O3` (some centres not stated), which IC50 [12] is on record?
A: Its IC50 is 3500 nM.

Q: Which EC50 [3] does the source give for `CC(Br)(Br)c1cc(=O)c2ccc3c(c2o1)[C@@H](OC(=O)[C@@]12CC[C@@](C)(C(=O)O1)C2(C)C)[C@@H](OC(=O)[C@@]12CC[C@@](C)(C(=O)O1)C2(C)C)C(C)(C)O3` here?
A: The EC50 was 1000 nM.

Q: What about the selectivity ratio [9] of the same compound?
A: The selectivity ratio was 1.8.

Q: And the selectivity ratio [10]?
A: Its selectivity ratio is 4.

Q: What about the EC50 [11] of the same compound?
A: The EC50 was 450 nM.

Q: What about the IC50 [12] of the same compound?
A: The IC50 was 1800 nM.
